{"data": "Results from different studies", "cell line": "MCF7", "read-out": "cell growth or viability", "note": "Compare with care: the assays were run in different laboratories."}
{"SMILES": "O=C(NCc1cn(Cc2ccc(Br)cc2)nn1)Nc1ccc(Cl)cc1", "assay": "CCK-8", "setting": "50 µM, 48 h", "endpoint": "viability", "result": "89.8%"}
{"SMILES": "NCCC(=O)Nc1ccccc1/N=c1\\cc(-c2ccc3c(c2)OCO3)oc2ccccc12", "assay": "CCK-8", "setting": "1 µM", "endpoint": "inhibition", "result": "-5.6%"}
{"SMILES": "COc1ccc(NC(=O)Nc2ccc(-c3cn(Cc4ccc(Br)cc4)nn3)cc2)cc1", "assay": "CCK-8", "setting": "50 µM, 72 h", "endpoint": "viability", "result": "105%"}
{"SMILES": "NCCC(=O)Nc1ccccc1/N=c1\\cc(-c2ccc3oc(N)nc3c2)oc2ccccc12", "assay": "CCK-8", "setting": "1 µM", "endpoint": "inhibition", "result": "6%"}
{"SMILES": "CCS(=O)(=O)Oc1ccc(C=NNC(=O)c2nc3ccccc3s2)cc1OC", "assay": "MTT", "setting": "100 µM, 48 h", "endpoint": "cell death", "result": "40.5%"}
{"SMILES": "CN(C)CCNC(=O)c1ccc(-c2nc3ccc4[nH]ncc4c3c3c2CCCCC3)c(F)c1", "setting": "72 h", "endpoint": "GI50", "result": "3.31 µM"}
{"SMILES": "Nc1nc2ccc(-c3c/c(=N\\c4ccccc4NC(=O)CCN4CCOCC4)c4ccccc4o3)cc2o1", "assay": "CCK-8", "setting": "1 µM", "endpoint": "inhibition", "result": "7.35%"}
{"SMILES": "COc1ccc(NC(=O)Nc2cccc(-c3cn(Cc4ccc(Cl)cc4)nn3)c2)cc1", "assay": "CCK-8", "setting": "50 µM, 48 h", "endpoint": "viability", "result": "100%"}
{"SMILES": "O=C(NCc1cn(Cc2ccc(Br)cc2)nn1)Nc1ccccc1Br", "assay": "CCK-8", "setting": "50 µM, 72 h", "endpoint": "viability", "result": "80.2%"}
{"SMILES": "Cc1n[nH]c2ccc3nc(-c4ccc(C(=O)NCCN(C)C)cc4F)c4c(c3c12)CCCC4", "setting": "72 h", "endpoint": "GI50", "result": "0.99 µM"}
{"SMILES": "O=C(Nc1cccc(-c2cn(Cc3ccc(Cl)cc3)nn2)c1)Nc1ccccc1Br", "assay": "CCK-8", "setting": "50 µM, 48 h", "endpoint": "viability", "result": "89.5%"}
{"SMILES": "O=C(Nc1ccccc1/N=c1\\cc(-c2ccc3c(c2)OCO3)oc2ccccc12)N1CCOCC1", "assay": "CCK-8", "setting": "1 µM", "endpoint": "inhibition", "result": "12.9%"}
{"SMILES": "CCOc1ccc(-c2cc(C(=O)O)c(-c3ccc(Cl)cc3)o2)cc1", "assay": "MTT", "setting": "48 h", "endpoint": "EC50", "result": "170 µM"}
{"SMILES": "Nc1ccccc1/N=c1\\cc(-c2ccc3c(c2)OCO3)oc2ccccc12", "assay": "CCK-8", "setting": "1 µM", "endpoint": "inhibition", "result": "7.65%"}
{"SMILES": "COc1ccc(NC(=O)Nc2cccc(-c3cn(Cc4ccc(C)cc4)nn3)c2)cc1", "assay": "CCK-8", "setting": "50 µM, 72 h", "endpoint": "viability", "result": "104%"}
{"SMILES": "O=C(NCc1cn(Cc2cccc(Cl)c2)nn1)Nc1ccc(Cl)cc1", "assay": "CCK-8", "setting": "50 µM, 48 h", "endpoint": "viability", "result": "82%"}
{"SMILES": "COc1ccc(NC(=O)Nc2ccc(-c3cn(Cc4ccc(Cl)cc4)nn3)cc2)cc1", "assay": "CCK-8", "setting": "50 µM, 48 h", "endpoint": "viability", "result": "95.1%"}
{"SMILES": "COc1ccc2/c(=N/c3ccccc3NC(=O)N3CCOCC3)cc(-c3ccc4c(c3)OCCO4)oc2c1", "assay": "CCK-8", "setting": "1 µM", "endpoint": "inhibition", "result": "7.65%"}
{"SMILES": "COc1ccc(NC(=O)Nc2cccc(-c3cn(Cc4cccc(Cl)c4)nn3)c2)cc1", "assay": "CCK-8", "setting": "50 µM, 48 h", "endpoint": "viability", "result": "103%"}
{"SMILES": "O=C(Nc1ccc(-c2cn(Cc3ccc(Br)cc3)nn2)cc1)Nc1ccccc1Br", "assay": "CCK-8", "setting": "50 µM, 48 h", "endpoint": "viability", "result": "92.9%"}
